Reference: publication PMC9476207 (ACS Omega, 2022)

Key:
Format in all cases: cell-based, human
[1] = system: A549 cells; assay: Loss of mitochondrial membrane potential; settings: A549, 48 h
Method in brief: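 A549 cells (1 × 10^5/mL/well, six-well plates) were treated for 48 h with 1.5, 3.0 or 5.0 μM test compound; paclitaxel served as positive control. After an ice-cold PBS wash, cells took up rhodamine-123 (final 0.2 mM) for 20–30 min in the dark in the incubator. Cells were washed again and fluorescence was assessed qualitatively by microscopy.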

[2] = system: A549 cells; assay: Reactive oxygen species; settings: 18f at 5, 3 and 1.5 μM, 48 h
Method in brief: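 A549 cells (1 × 10^5, six-well) were grown 24 h, then exposed to test compound at 1.5, 3 and 5 μM for 48 h. 0.05% H2O2 positive control was added 1 h before the end. Cells were PBS-washed and loaded with DCFH-DA (10 mM as printed) for 30 min in the dark, rewashed, and viewed by inverted fluorescence microscopy.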

[3] = system: A549 cells; assay: Apoptosis assay through DAPI staining; settings: 18f at 5, 3 and 1.5 μM, 48 h, paclitaxel positive control

CC(=O)O[C@H]1C(=O)[C@@]2(C)[C@H]([C@H](OC(=O)c3ccccc3)[C@]3(O)C[C@H](OC(=O)[C@H](O)[C@@H](NC(=O)c4ccccc4)c4ccccc4)C(C)=C1C3(C)C)[C@]1(OC(C)=O)CO[C@@H]1C[C@@H]2O [paclitaxel]
loss of mitochondrial membrane potential (rhodamine-123 fluorescence) ([1]; 18f at 3.0 μM): quite similar
loss of mitochondrial membrane potential (rhodamine-123 fluorescence) ([1]; 18f at 5 μM, paclitaxel at its IC50 doses): maximum loss in the mitochondrial membrane potential
intracellular ROS (DCFDA fluorescence, qualitative) [2]: higher in the treated groups
nuclear morphological changes (DAPI staining) [3]: chromatin condensation, nuclear blebbing, and formation of apoptotic bodies
